Experimental data: ChEMBL document CHEMBL1154198, “Chemical genetics of Plasmodium falciparum” (Nature, 2010)

Columns and labels:
Plasmodium falciparum [1] = assay: ST_JUDE: Plasmodium falciparum 3D7 EC50 (uM) as measured by SYBR green dye; type: functional, organism-based
Plasmodium falciparum [2] = assay: ST_JUDE: Plasmodium falciparum K1 EC50 (uM) as measured by SYBR green dye; type: functional, organism-based
Plasmodium falciparum [3] = assay: ST_JUDE: Cytotoxicity against Plasmodium falciparum 3D7; type: functional, organism-based
Procedure, shortened: (§1)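 Asexual P. falciparum grown in human erythrocytes, exposed to compounds for 72 h, and growth read as the DNA quantity in treated versus control cultures. Dose-response run at 12 concentrations from 10 μM to 5 nM.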

Plasmodium falciparum [4] = assay: ST_JUDE: Cytotoxicity against Plasmodium falciparum K1; type: functional, organism-based; procedure, shortened: as §1
Plasmodium falciparum [5] = assay: ST_JUDE: Cytotoxicity against Plasmodium falciparum V1/S; type: functional, organism-based
Toxoplasma gondii = assay: ST_JUDE: Growth inhibition of to Toxoplasma gondii, in human U-2OS cells, as measured by luciferase.; type: functional, organism-based; conditions: RH, U2OS
Procedure, shortened: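 T. gondii parasites engineered to express luciferase; drug sensitivity read by luminescence.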

Trypanosoma brucei = assay: ST_JUDE: Cytotoxicity using luciferase to measure ATP as an indicator of the viability of Trypanosoma brucei; type: functional, organism-based
Leishmania major = assay: ST_JUDE: Cytotoxicity using Alamar Blue to measure viability of Leishmania major; type: functional, organism-based
Procedure, shortened: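 L. major promastigotes; drug susceptibility read with Alamar Blue.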

[6] = ST_JUDE: Cytotoxicity using luciferase to measure ATP as an indicator of the viability of human foreskin fibroblast cells (BJ); type: toxicity, cell-based
[7] = ST_JUDE: Cytotoxicity using luciferase to measure ATP as an indicator of the viability of human epithelial hepatocellular carcinoma cells (HepG2); type: toxicity, cell-based
[8] = ST_JUDE: Cytotoxicity using luciferase to measure ATP as an indicator of the viability of human epithelial embryonic kidney cells (HEK293); type: toxicity, cell-based
[9] = ST_JUDE: Cytotoxicity using luciferase to measure ATP as an indicator of the viability of human Burkitt''s lymphoma lymphoblast cells (Raji); type: toxicity, cell-based
Plasmodium falciparum [10] = assay: ST_JUDE: Cytotoxicity against Plasmodium falciparum Dd2; type: functional, organism-based
Plasmodium falciparum [11] = assay: ST_JUDE: Cytotoxicity against Plasmodium falciparum W2; type: functional, organism-based
Plasmodium falciparum [12] = assay: ST_JUDE: Cytotoxicity against Plasmodium falciparum SB-A6; type: functional, organism-based
Plasmodium falciparum [13] = assay: ST_JUDE: Cytotoxicity against Plasmodium falciparum D10 transfected with yeast DHOD; type: functional, organism-based

Structure (SMILES)	EC50 (Plasmodium falciparum [1]) [nM]	EC50 (Plasmodium falciparum [2]) [nM]	EC50 (Plasmodium falciparum [3]) [nM]	EC50 (Plasmodium falciparum [4]) [nM]	EC50 (Plasmodium falciparum [5]) [nM]	EC50 (Toxoplasma gondii) [µM]	EC50 (Trypanosoma brucei) [µM]	EC50 (Leishmania major) [µM]	EC50 [6] [µM]	EC50 [7] [µM]	EC50 [8] [µM]	EC50 [9] [µM]	EC50 (Plasmodium falciparum [10]) [nM]	EC50 (Plasmodium falciparum [11]) [nM]	EC50 (Plasmodium falciparum [12]) [nM]	EC50 (Plasmodium falciparum [13]) [nM]
Nc1ccc(-c2nc3cc(-c4ccc5[nH]c(-c6ccc(N)cc6)nc5c4)ccc3[nH]2)cc1	264	174	221	201	154	> 21	2.52	> 16.4	> 38.3	8.94	> 38.3	> 38.3	165	77.9	108	120
N=c1n(CCN2CCCCC2)c2ccccc2n1CC(O)c1ccc(Cl)c(Cl)c1 (centres undefined)	186	238	503	617	1430	11.5	4.12	> 21.9	10.4	6.97	16	21	346	640	1270	1290
CC(C)(C)C(=O)N1CCN(c2ccc([N+](=O)[O-])c(NC3CC3)c2)CC1	670	642	1240	1070	1150	> 23.8	21.3	> 18.6	> 43.4	> 43.4	> 43.4	> 43.4	1050	480	1240	1360
CCN1CCN(Cc2c(O)ccc3c(=O)c(Oc4ccccc4C(C)C)c(C(F)(F)F)oc23)CC1	226	59.2	223	69.6	102	> 12.8	> 22.4	> 9.98	> 23.3	> 23.3	> 23.3	> 23.3	523	41.8	335	247
CCOc1cc2c(cc1OCC)C(c1cc(C)c(O)c(C)c1)NCC2 (centres undefined)	1830	587	1300	439	868	> 28.5	14.8	> 22.2	> 52	> 52	> 52	> 52	420	451	3000	2770
CCCO/C(O)=C1\C(C)=NC2=C(C(=O)CC(c3ccc(OC)cc3)C2)C1c1ccccc1Cl (centres undefined)	713	466	373	160	173	> 22.9	5.09	> 17.9	> 41.9	> 41.9	> 41.9	> 41.9	301	88.9	167	188
CCn1nc(-c2ccc(C(F)(F)F)cc2)nc2c(=O)n(C)c(=O)nc1-2	779	1370	402	246	225	> 27.4	> 48	> 21.4	> 50.1	2.87	> 50.1	> 50.1	4550	90.4	1300	613
Cn1c(=O)c2c(-c3ccc(C(C)(C)C)cc3)n(-c3cc(Cl)ccc3O)cc2n(C)c1=O	1140	1220	> 10200	> 10200	988	> 21.7	6.75	> 16.9	> 39.5	> 39.5	> 39.5	> 39.5	1270	780	976	982
CCOc1ccc(/C=C/c2nc(=O)c3ccccc3o2)cc1	188	128	345	392	601	0.273	> 38.3	> 17.1	> 39.9	> 39.9	> 39.9	> 39.9	307	73.1	> 10200	> 10200
O=C1C(Nc2ccc(Br)cc2)=C(n2nnc3ccccc32)C(=O)c2ccccc21	28.2	21.6	60.2	24.5	32.6	> 13.6	1.31	> 10.6	> 24.8	> 24.8	> 24.8	> 24.8	590	> 6370	80.1	59.3
Oc1ccc(Br)cc1CN1CCN(Cc2ccccc2F)CC1	719	334	2060	745	936	> 19.8	27.2	> 15.5	> 36.1	> 36.1	> 36.1	> 36.1	1790	1610	2770	3660
CCOC(=O)C1(Cc2cccc(C(F)(F)F)c2)CCN(Cc2ccccc2O)CC1	389	57.6	1330	368	486	> 22.6	11.7	> 17.7	> 41.3	> 41.3	> 41.3	> 41.3	345	726	858	743
Oc1ccc(Br)cc1CN1CCN(Cc2ccccc2)CC1	867	419	1230	401	582	> 14.9	> 26	> 11.6	> 27.1	> 27.1	> 27.1	> 27.1	776	848	2050	1750
CCOc1ccc(Nc2nc(NCc3ccccc3)c3ccccc3n2)cc1	1150	1540	1140	1440	1070	> 21.7	5.62	0.0088	8.41	4.77	8.67	8.22	651	> 10200	305	1070
Cc1ccc(C)c(N2CCN(Cc3cc(Br)ccc3O)CC2)c1	395	178	532	206	297	> 19.5	28.3	> 15.3	> 35.6	> 35.6	> 35.6	> 35.6	427	571	716	579
CN1/C(=C/c2cccc[n+]2C)Sc2ccccc21	540	389	567	605	503	> 15.5	3.95	0.108	> 28.3	> 28.3	> 28.3	4.05	771	495	681	879
Oc1ccc(C2NCc3ccccc3-n3cccc32)cc1Cl (centres undefined)	1250	357	1490	395	360	> 25.2	> 44.1	> 19.7	> 46	> 46	> 46	> 46	1380	1090	2350	1770
COc1ccc(NC(=O)C2c3ccccc3C(=O)N(CC(C)C)C2c2cccs2)cc1 (centres undefined)	102	120	217	196	416	> 26.1	7.55	> 20.4	> 47.7	> 47.7	> 47.7	> 47.7	255	> 12300	370	329
CC1=NC2=C(C(=O)CC(c3ccc(Cl)cc3)C2)C(c2ccc(F)cc2)/C1=C(\O)OC(C)C (centres undefined)	775	779	989	436	821	> 21.8	1.56	> 17	> 39.8	> 39.8	> 39.8	> 39.8	1300	656	460	649
